# The list is not random: actives were taken first. Their share in the collection is about 4.8%.
# Calb FLC – affects C. albicans growth with fluconazole; C. albicans CaCi-2 (fluconazole-resistant clinical isolate) + fluconazole, Alamar Blue growth, 48 h; growth inhibition, % (concentration not given with the values); actives 0.57% (n = 300,000); AID 1979;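 active = growth inhibition above about 58% in most replicates, limit read from the data, passing the limit was not always enough; inconclusive = exactly half the replicates above a set limit; inactive = most replicates below a set limit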;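 also: all wells also contain fluconazole at 8 µg/ml as a sub-toxic cotreatment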
# ALR inh – inhibitors of human sulfhydryl oxidase ALR; P55789; purified ALR, DTT oxidation, H2O2 HRP-luminol luminescence; inhibition, % (concentration not given with the values); actives 3.8% (n = 290,000);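 active = mean replicate inhibition above about 79%, with every replicate also reaching it, limit read from the data; inconclusive = only one of the two criteria met; inactive = mean below limit and not every replicate reaching it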
# Target sequence (P55789 whole entry, looked up): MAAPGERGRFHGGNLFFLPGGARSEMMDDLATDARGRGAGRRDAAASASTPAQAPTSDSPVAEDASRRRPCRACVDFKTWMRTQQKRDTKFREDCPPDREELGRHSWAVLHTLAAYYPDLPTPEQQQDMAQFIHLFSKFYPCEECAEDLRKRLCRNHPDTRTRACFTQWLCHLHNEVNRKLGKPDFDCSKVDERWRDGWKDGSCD
# UCH37 inh – inhibitors of human deubiquitinating enzyme UCH37. Q9Y5K5. purified proteasome/UCH37, Ub-AMC cleavage fluorescence. inhibition, % (test concentration not listed). actives 0.33% (n = 330,000). AID 588478;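 active = mean inhibition over replicate wells above about 20%, limit read from the data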
# Target sequence (Q9Y5K5 whole entry, looked up): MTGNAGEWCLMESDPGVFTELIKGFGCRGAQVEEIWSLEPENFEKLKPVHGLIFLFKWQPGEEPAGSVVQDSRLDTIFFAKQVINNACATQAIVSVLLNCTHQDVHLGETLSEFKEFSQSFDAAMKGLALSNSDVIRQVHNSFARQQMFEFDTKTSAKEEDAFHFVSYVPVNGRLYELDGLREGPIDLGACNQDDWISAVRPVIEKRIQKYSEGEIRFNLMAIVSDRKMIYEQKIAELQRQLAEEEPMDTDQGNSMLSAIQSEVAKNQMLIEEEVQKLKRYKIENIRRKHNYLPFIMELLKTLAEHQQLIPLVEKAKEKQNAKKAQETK
#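 Material: human UCH37 enzyme supplied as purified proteasome complex. Measure: % inhibition of Ub-AMC cleavage fluorescence. Medium: pH 7.4 Tris-HCl (50 mM) with ovalbumin, ATP-MgCl2, DTT. Times: 30 min preincubation with enzyme, 25 min cleavage at room temperature. Detection: AMC fluorescence intensity at 355/460 nm.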
# NLRP3 yeast inh – inhibitors of NALP3 inflammasome in yeast; Yeast reconstituted NLRP3/ASC/caspase-1, beta-gal luminescence, 24 h; inhibition, % at 10 µM; actives 0.39% (n = 330,000); AID 2825;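 active = inhibition of 50% or more; inactive = inhibition below 50%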
# NALP1 inh – inhibitors of NALP1 inflammasome in yeast; S. cerevisiae NALP1/ASC/caspase-1 growth, X-gal OD620, 72 h; actives 0.61% (n = 280,000); inhibition, % at 10 µM; in the data active = inhibition mostly above about 24%, no sharp cut-off; inactive = mostly below about 32%
# ATG4B inhibitor – blocks human ATG4B protease cleavage of LC3 substrate | Q9Y4P1 | actives 0.51% (n = 340,000) | ATG4B cleavage of LC3-PLA2, NBD-HPC fluorescence, 1 h | inhibition, % at 8.33 µM; in the data active = inhibition above about 40%
# A number is an active result; – = inactive; ? = inconclusive; · = no result shown; ! = repeats disagree.
SMILES,Calb FLC,ALR inh,UCH37 inh,NLRP3 yeast inh,NALP1 inh,ATG4B inhibitor
CC(=NNC(=S)Nc1ccccc1)C1Cc2ccccc2C(=O)O1 (configuration not stated),·,·,–,·,·,·
COC(=O)c1ccc(C2Nc3ccccc3NC3=C2C(=O)CC(C)(C)C3)cc1 (configuration not stated),–,97.0,–,–,–,–
CN(N=Cc1cccnc1)c1cnn(-c2ccc(F)c(Cl)c2)c(=O)c1Cl,·,·,–,·,·,·
O=C(NN=Cc1ccco1)c1cc(-c2ccc(Br)s2)[nH]n1,·,·,–,·,·,·
CC(/C=C/c1ccccc1)=NNc1nc(-c2ccccc2)cs1,·,·,–,·,·,·
CC(=O)c1ccc(N/N=C2/CCCNC2=O)cc1,–,99.4,·,–,–,–
CCOC(=O)CCS(=O)(=O)c1nc(-c2ccccc2)cc(C(F)(F)F)n1,–,87,·,–,–,–
O=C1CCCC/C1=N\Nc1ccc(OCc2ccccc2)cc1,?,99,·,–,–,–
Cc1cccc(Cn2nnc3ccccc32)c1O,–,89.9,–,–,·,–
Cc1occc1C(=O)NN=Cc1ccccc1[N+](=O)[O-],·,·,–,·,·,·
COc1ccc2nc(N=Cc3cccc(OC)c3O)sc2c1,·,·,–,·,·,·
CC(=NNC(=O)CCn1nnc2ccccc21)c1cccs1,·,·,–,·,·,·
COCCN=c1scc(-c2ccc3c(c2)NC(=O)CO3)n1N=C(C)c1ccc(O)cc1,·,·,–,·,·,·
CCCc1nnc(NC(=O)CS(=O)(=O)c2ccccc2)s1,–,–,–,–,–,–
O=c1c2ccccc2nc(/C=C/c2ccc([N+](=O)[O-])cc2)n1CCCO,–,–,–,–,–,–
O=S(=O)(c1cc(Cl)ccc1Cl)n1cccn1,–,–,–,–,–,–
CCN1CCN(C(=O)c2cc3c(-c4ccc(Cl)cc4)nn(C)c3s2)CC1,–,97.8,–,–,–,–
Cc1occc1C(=O)N/N=C/C=C/c1ccccc1,–,–,·,–,–,–
Cc1cc(NC(=O)CSc2nc3c(cc2C#N)CCCC3)no1,–,–,–,–,–,–
O=C(NN=Cc1c(Cl)[nH]c2ccccc12)c1sc2ccccc2c1Cl,·,·,–,·,·,·
O=C(CCC1N=C2c3ccccc3N=C(SCc3ccccc3Cl)N2C1=O)NCc1ccco1 (configuration not stated),–,99,–,–,–,–
COc1ccnc(-n2cccc2C=NO)c1C#N,·,·,–,·,·,·
CCN(CC)c1ccc2cc(C(C)=O)c(=O)oc2c1,–,–,–,–,–,–
CC(=NNc1cc(Cl)nc(C)n1)c1ccccc1,·,·,–,·,·,·
O=C(CN1CCN(c2ccccc2F)CC1)c1ccc(O)c(O)c1,–,99.0,–,–,–,–
SMILES,Calb FLC,ALR inh,UCH37 inh,NLRP3 yeast inh,NALP1 inh,ATG4B inhibitor
COc1ccc(Br)cc1CNc1ccc(O)cc1,·,98,–,–,–,–
CCOc1cc(C2Nc3ccccc3NC3=C2C(=O)CC(C)(C)C3)ccc1O (configuration not stated),–,89.8,–,–,–,–
O=C(O)c1ccc2c(c1)[C@@H]1C=CC[C@@H]1[C@H](c1ccccn1)N2,110.1,·,–,–,·,–
O=C(O)CNC(=O)c1cccc(C(F)(F)F)c1,–,–,–,–,–,–
Cc1cc(C)c(S(=O)(=O)Nc2ccc(O)cc2)cc1C,–,99,–,–,–,–
COc1ccc(OC(=O)c2ccc(Cl)cc2)c(C(C)=O)c1,–,–,–,–,–,–
O=C(O)c1ccccc1NC(=O)c1cc(-c2ccccc2)nc2ccccc12,–,98,–,–,–,–
Cc1nc(SC(C)C(=O)Nc2c(C)n(C)n(-c3ccccc3)c2=O)nc(C)c1C (configuration not stated),·,·,–,–,·,–
CCOCCCNC(=O)CS(=O)(=O)Cc1nc(-c2cccc(OC)c2)oc1C,–,98.0,–,–,–,–
CCC1CCCCN1C(=O)CSc1nnc(-c2ccc(OC)cc2)o1 (configuration not stated),–,–,–,–,44,–
CCOC(=O)C1=C(c2ccccc2)N=c2sc(=Cc3ccco3)c(=O)n2C1c1cccs1 (configuration not stated),·,·,–,·,·,·
Cc1ccc(S(=O)(=O)NC2CCCC2)cc1C,–,–,–,–,39,–
Br/C(C=NN1CCN(Cc2ccccc2)CC1)=C/c1ccccc1,·,·,–,·,·,·
COc1ccc2nc(Nc3ccccc3OC)sc2c1,–,98.8,–,–,–,–
CC(=O)Nc1ccc(C=NNc2ccc(C(=O)c3c(C)cc4ccccn34)cc2[N+](=O)[O-])cc1,·,·,–,·,·,·
O=C(Nc1ccc(N2CCCCC2)cc1)C1CCCN1S(=O)(=O)c1ccc(F)cc1 (configuration not stated),·,80,–,–,·,–
Cc1ccc(OCC(=O)NN=Cc2ccc(-c3cccc(C(=O)O)c3)o2)c(C)c1,·,·,–,·,·,·
O=C1NC(=S)S/C1=C\c1ccc(SCc2ccco2)o1,·,99.0,·,·,–,67.0
N#CC1=C(N)NC(=S)C(C(N)=O)C1c1ccc(Cl)cc1Cl (configuration not stated),–,–,–,–,–,–
COC(=O)NCC(c1ccco1)N1CCN(c2ccc(OC)cc2)CC1 (configuration not stated),–,89,–,–,–,–
COc1ccc(C2CC2C(C)=NOC(=O)c2ccc(F)cc2)cc1 (configuration not stated),·,·,–,·,·,·
CCOC(=O)C(=NC(C)(C)C)NNc1cc(Cl)ccc1Cl,–,99,–,–,–,–
O=C(Nc1cccc(S(=O)(=O)N2CCCC2)c1)c1cccc(S(=O)(=O)N2CCOCC2)c1,·,97,–,–,·,–
O=C(NN=Cc1ccccn1)c1cc(-c2ccc(Cl)s2)[nH]n1,·,·,–,·,·,·
CCOC(=O)C1CCN(C(=O)COC(=O)c2ccc(Br)o2)CC1,–,–,–,–,–,–
Nc1cc([N+](=O)[O-])ccc1Nc1ccccc1,–,99.2,–,–,–,–
O=C(CN1CCSC1=NCc1ccccc1)c1ccc(Cl)c(Cl)c1,–,–,–,–,46,–
Cc1occc1C(=O)Nc1ccccc1C(=O)O,–,–,–,–,–,–
COCCOC(=O)/C(=C/c1ccc(OC(=O)c2ccccc2)cc1)C(C)=O,–,95.1,–,–,61.3,–
Nc1nnnn1N=Cc1cc(Br)ccc1O,·,·,–,·,·,·
